ChEMBL document CHEMBL2346641, “Discovery of disubstituted piperidines and homopiperidines as potent dual NK1 receptor antagonists-serotonin reuptake transporter inhibitors for the treatment of depression” (Bioorg Med Chem, 2013)
Calls of active or inactive are those of the source.

Experiments:
[1] = Ratio of drug level in brain to serum in gerbil at 10 mg/kg, ip after 36 mins; format: ADME, organism-based; set-up: dose 10 mg/kg, route intraperitoneal; details: gerbillinae
Procedure, shortened: (§1)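 Gerbils given single IP dose in 100% PEG-400 (0.1–30 mg/kg); brain and serum sampled 36 min post-dose, matching the interval from dosing to end of forced swim test. Drug concentrations (nM) measured in each matrix and brain-to-serum ratio calculated; mean of n = 3 with SD.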

Homo sapiens [2] = species on record: Homo sapiens; experiment: Inhibition of Ca2+ channel (unknown origin) at 10 uM
Procedure, shortened: (§2)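 Screened at 10 µM in a commercial panel of over 70 receptors. Significance threshold set at ≥50% inhibition.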

[3] = Ratio of drug level in brain to serum in gerbil at 0.1 mg/kg, ip after 36 mins; format: ADME, organism-based; set-up: dose 0.1 mg/kg, route intraperitoneal; details: gerbillinae; procedure, shortened: as §1
[4] = biological target: Histamine H2 receptor (Homo sapiens) (UniProt P25021); experiment: Inhibition of histamine H2 receptor (unknown origin) at 10 uM; procedure, shortened: as §2
[5] = Ratio of drug level in brain to serum in gerbil at 3 mg/kg, ip after 36 mins; format: ADME, organism-based; set-up: dose 3 mg/kg, route intraperitoneal; details: gerbillinae; procedure, shortened: as §1
[6] = Drug uptake in gerbil serum at 1 mg/kg, ip after 36 mins; format: ADME, organism-based; set-up: dose 1 mg/kg, route intraperitoneal; details: gerbillinae, read-out: Drug uptake
Procedure, shortened: (§3)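 Gerbils given IP doses as a solution in 100% PEG-400. Brain and serum sampled 36 min post-injection, covering the time from dosing to the end of the behavioral test. Values are means (n = 3) with SD.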

Neuromedin-K receptor = biological target: T1, Neuromedin-K receptor (Homo sapiens, UniProt P29371); experiment: Inhibition of NK3 receptor (unknown origin)
T1 sequence (P29371 whole entry): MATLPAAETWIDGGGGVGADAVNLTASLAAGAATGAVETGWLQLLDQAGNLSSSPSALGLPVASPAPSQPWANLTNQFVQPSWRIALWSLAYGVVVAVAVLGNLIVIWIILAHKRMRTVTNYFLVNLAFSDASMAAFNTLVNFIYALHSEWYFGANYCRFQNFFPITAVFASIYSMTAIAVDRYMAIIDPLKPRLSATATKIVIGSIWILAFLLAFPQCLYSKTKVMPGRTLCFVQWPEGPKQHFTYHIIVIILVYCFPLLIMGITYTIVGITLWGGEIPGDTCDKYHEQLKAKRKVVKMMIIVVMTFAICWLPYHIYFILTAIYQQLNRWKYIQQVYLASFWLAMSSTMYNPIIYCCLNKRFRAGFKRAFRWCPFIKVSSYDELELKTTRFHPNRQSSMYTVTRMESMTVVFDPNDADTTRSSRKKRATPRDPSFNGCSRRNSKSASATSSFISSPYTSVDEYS

Gerbillinae [7] = experiment: Toxicity in gerbil assessed as behavioral change measuring spontaneous locomotor activity at 0.1 to 1 mg/kg, ip after 30 mins relative to vehicle-treated control; format: organism-based; set-up: dose 0.1-1 mg/kg, route intraperitoneal; details: in vivo, 0.5 h
[8] = Drug uptake in gerbil serum at 0.3 mg/kg, ip after 36 mins; format: ADME, organism-based; set-up: dose 0.3 mg/kg, route intraperitoneal; details: gerbillinae, read-out: Drug uptake; procedure, shortened: as §3
Homo sapiens [9] = species on record: Homo sapiens; experiment: Inhibition of Na+ channel (unknown origin) at 10 uM; procedure, shortened: as §2
[10] = biological target: 5-hydroxytryptamine receptor 2A (Homo sapiens, UniProt P28223); experiment: Inhibition of 5HT2A receptor (unknown origin)
[11] = Drug uptake in gerbil brain at 1 mg/kg, ip after 36 mins; format: ADME, organism-based; set-up: dose 1 mg/kg, route intraperitoneal; details: gerbillinae, read-out: Drug uptake; procedure, shortened: as §3
[12] = biological target: Sodium-dependent dopamine transporter (Homo sapiens, UniProt Q01959); experiment: Inhibition of DAT (unknown origin)
[13] = biological target: 5-hydroxytryptamine receptor 1B (Homo sapiens, UniProt P28222); experiment: Inhibition of 5HT1B receptor (unknown origin)
[14] = Binding affinity to gerbil NK1 receptor; set-up: species or system Gerbillinae
[15] = biological target: T2, Sodium-dependent noradrenaline transporter (Homo sapiens, UniProt P23975); experiment: Inhibition of NET (unknown origin) at 10 uM; procedure, shortened: as §2
[16] = biological target: T3, 5-hydroxytryptamine receptor 2C (Homo sapiens, UniProt P28335); experiment: Inhibition of 5HT2C receptor (unknown origin)
T3 sequence (P28335 whole entry): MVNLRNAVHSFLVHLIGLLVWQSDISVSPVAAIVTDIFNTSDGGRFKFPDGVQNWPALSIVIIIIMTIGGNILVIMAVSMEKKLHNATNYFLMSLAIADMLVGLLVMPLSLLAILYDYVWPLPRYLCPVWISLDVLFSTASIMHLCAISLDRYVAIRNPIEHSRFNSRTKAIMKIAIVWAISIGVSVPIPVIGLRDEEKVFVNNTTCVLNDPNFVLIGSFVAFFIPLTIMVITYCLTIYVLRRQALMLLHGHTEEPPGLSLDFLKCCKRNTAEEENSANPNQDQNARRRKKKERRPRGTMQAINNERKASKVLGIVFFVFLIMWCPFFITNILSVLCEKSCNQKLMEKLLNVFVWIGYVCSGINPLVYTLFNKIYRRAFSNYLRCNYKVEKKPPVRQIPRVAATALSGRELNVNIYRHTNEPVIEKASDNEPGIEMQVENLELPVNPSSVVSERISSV

[17] = biological target: Sodium-dependent serotonin transporter (Homo sapiens, UniProt P31645); format: cell-based, HEK293
[18] = biological target: T2, Sodium-dependent noradrenaline transporter; experiment: Inhibition of NET (unknown origin)
[19] = biological target: T4, 5-hydroxytryptamine receptor 1A (Homo sapiens, UniProt P08908); experiment: Inhibition of 5HT1A receptor (unknown origin)
T4 sequence (P08908 whole entry): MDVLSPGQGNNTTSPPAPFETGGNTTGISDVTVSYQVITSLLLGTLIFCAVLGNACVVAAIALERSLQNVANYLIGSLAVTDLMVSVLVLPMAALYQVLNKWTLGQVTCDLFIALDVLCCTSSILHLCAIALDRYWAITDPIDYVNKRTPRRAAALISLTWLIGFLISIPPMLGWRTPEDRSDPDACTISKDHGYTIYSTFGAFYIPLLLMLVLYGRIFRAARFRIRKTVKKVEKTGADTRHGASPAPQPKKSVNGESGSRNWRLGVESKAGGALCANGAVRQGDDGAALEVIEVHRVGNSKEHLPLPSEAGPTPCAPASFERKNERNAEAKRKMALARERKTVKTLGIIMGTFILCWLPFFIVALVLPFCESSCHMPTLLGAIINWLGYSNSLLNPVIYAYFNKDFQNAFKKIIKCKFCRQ

[20] = biological target: 5-hydroxytryptamine receptor 2B (Homo sapiens, UniProt P41595); details: 10 uM
[21] = Drug uptake in gerbil brain at 10 mg/kg, ip after 36 mins; format: ADME, organism-based; set-up: dose 10 mg/kg, route intraperitoneal; details: gerbillinae, read-out: Drug uptake; procedure, shortened: as §3
[22] = Drug uptake in gerbil serum at 0.1 mg/kg, ip after 36 mins; format: ADME, organism-based; set-up: dose 0.1 mg/kg, route intraperitoneal; details: gerbillinae, read-out: Drug uptake; procedure, shortened: as §3
[23] = Ratio of drug level in brain to serum in gerbil at 1 mg/kg, ip after 36 mins; format: ADME, organism-based; set-up: dose 1 mg/kg, route intraperitoneal; details: gerbillinae; procedure, shortened: as §1
[24] = Ratio of drug level in brain to serum in gerbil at 0.3 mg/kg, ip after 36 mins; format: ADME, organism-based; set-up: dose 0.3 mg/kg, route intraperitoneal; details: gerbillinae; procedure, shortened: as §1
Gerbillinae [25] = experiment: Antidepressant activity in gerbil assessed as decrease in immobility time at 0.1 mg/kg, ip administered for 30 mins prior to testing measured for 6 mins by forced swimming test relative to vehicle-treated control; format: functional, organism-based; set-up: dose 0.1 mg/kg

T2 sequence (P23975 whole entry): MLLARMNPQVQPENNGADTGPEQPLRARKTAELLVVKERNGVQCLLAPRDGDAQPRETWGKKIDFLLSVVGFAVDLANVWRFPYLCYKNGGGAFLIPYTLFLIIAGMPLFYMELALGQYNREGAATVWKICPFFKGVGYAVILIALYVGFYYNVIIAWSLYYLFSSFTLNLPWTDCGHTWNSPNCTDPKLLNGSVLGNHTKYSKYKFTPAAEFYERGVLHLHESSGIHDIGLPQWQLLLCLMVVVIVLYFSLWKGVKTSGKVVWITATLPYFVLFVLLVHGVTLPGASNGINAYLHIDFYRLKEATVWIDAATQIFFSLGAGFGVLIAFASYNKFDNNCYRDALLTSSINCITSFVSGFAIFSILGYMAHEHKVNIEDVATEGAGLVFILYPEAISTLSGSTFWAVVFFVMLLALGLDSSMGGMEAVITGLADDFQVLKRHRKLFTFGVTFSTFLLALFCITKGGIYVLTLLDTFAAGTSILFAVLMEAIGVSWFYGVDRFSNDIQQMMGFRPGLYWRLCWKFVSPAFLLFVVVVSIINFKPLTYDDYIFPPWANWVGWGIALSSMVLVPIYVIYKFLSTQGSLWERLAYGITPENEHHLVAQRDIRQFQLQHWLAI
Histamine H2 receptor (Homo sapiens), sequence (P25021 whole entry): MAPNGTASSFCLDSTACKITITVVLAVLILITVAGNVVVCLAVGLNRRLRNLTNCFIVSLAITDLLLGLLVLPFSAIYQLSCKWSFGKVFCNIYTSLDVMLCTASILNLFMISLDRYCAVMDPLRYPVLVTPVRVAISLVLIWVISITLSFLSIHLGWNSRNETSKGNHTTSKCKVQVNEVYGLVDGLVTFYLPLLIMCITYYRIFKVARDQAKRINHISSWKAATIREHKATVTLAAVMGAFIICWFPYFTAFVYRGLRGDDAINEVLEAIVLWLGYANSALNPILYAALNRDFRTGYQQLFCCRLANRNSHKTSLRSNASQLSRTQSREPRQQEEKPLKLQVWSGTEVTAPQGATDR
Sodium-dependent serotonin transporter, sequence (P31645 whole entry): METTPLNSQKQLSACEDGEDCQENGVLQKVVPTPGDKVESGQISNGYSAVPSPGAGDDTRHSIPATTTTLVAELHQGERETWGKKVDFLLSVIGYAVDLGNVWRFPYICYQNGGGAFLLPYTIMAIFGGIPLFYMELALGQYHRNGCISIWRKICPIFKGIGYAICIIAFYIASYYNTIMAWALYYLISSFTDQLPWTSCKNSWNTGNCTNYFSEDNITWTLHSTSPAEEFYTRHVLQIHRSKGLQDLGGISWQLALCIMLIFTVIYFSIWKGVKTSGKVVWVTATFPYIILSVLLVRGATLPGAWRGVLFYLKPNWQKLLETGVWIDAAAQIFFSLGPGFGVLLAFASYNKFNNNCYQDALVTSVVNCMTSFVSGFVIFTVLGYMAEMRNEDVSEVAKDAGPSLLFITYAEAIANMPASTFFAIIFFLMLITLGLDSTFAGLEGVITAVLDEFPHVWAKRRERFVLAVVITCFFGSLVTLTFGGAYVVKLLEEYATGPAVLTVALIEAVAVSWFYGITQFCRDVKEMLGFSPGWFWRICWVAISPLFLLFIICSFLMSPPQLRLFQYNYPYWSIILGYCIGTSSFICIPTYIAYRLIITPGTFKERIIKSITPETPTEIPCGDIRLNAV
5-hydroxytryptamine receptor 2B, sequence (P41595 whole entry): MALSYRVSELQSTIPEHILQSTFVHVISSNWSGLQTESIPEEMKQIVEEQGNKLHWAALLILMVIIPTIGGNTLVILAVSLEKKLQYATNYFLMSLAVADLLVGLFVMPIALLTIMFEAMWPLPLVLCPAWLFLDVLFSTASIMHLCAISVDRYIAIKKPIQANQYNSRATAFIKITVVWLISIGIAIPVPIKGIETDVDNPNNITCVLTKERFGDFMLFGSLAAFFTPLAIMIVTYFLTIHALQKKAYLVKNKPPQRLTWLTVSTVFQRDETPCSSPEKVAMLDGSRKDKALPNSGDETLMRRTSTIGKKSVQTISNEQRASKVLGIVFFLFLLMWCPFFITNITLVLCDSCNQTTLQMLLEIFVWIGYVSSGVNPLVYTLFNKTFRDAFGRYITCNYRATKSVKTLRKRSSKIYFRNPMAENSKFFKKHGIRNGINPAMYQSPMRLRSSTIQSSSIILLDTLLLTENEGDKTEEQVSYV
Sodium-dependent dopamine transporter, sequence (Q01959 whole entry): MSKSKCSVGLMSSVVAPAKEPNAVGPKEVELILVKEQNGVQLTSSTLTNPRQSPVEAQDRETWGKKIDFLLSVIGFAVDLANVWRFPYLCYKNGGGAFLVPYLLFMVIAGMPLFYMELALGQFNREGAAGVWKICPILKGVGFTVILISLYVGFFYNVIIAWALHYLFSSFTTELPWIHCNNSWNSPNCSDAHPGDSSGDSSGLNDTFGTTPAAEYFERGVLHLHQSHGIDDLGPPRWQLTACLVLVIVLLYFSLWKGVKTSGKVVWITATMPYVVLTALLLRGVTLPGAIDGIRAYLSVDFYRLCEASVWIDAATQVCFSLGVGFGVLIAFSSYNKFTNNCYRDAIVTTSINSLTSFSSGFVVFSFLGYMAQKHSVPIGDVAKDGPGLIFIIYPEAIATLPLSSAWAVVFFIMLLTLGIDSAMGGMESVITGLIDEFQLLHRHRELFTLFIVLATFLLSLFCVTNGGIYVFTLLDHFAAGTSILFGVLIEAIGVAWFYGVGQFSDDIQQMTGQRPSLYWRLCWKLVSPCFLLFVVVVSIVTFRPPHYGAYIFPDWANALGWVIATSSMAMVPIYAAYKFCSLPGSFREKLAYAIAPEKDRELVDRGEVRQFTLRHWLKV
5-hydroxytryptamine receptor 1B, sequence (P28222 whole entry): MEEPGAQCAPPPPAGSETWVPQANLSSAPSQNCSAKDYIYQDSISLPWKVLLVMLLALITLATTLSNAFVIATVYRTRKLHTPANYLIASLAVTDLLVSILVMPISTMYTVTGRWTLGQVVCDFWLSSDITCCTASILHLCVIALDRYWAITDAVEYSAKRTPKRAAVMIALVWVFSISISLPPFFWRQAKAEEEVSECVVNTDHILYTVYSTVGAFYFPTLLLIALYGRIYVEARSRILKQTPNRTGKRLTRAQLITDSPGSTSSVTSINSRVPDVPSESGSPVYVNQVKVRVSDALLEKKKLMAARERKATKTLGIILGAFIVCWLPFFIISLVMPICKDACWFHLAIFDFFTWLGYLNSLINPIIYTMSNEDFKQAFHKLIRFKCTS
5-hydroxytryptamine receptor 2A, sequence (P28223 whole entry): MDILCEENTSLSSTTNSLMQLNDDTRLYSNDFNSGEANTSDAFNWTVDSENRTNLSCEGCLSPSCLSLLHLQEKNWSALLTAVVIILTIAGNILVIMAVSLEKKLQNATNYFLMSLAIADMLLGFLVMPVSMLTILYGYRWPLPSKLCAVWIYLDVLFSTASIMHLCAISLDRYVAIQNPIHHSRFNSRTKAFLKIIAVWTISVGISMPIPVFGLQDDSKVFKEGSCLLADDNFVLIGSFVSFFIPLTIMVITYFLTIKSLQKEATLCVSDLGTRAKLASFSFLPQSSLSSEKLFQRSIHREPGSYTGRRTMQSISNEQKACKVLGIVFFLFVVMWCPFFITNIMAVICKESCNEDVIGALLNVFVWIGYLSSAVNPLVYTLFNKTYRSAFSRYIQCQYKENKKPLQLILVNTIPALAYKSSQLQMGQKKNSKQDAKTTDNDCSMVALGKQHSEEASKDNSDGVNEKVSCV

FC(F)(F)c1cc(COCC2(c3ccccc3)CCNCC2)cc(C(F)(F)F)c1
Kp at 0.6 h [1]: 5.2 | inhibition (Homo sapiens [2]): Active | Kp at 0.6 h [3]: 2.3 | inhibition [4]: Active | Kp at 0.6 h [5]: 4.2 | concentration at 0.6 h [6]: 35 nM | IC50 (Neuromedin-K receptor): > 1000 nM | Activity (Gerbillinae [7]): Non-toxic | concentration at 0.6 h [8]: 12 nM | inhibition (Homo sapiens [9]): Active | IC50 [10]: > 1000 nM | concentration at 0.6 h [11]: 150 nM | IC50 [12]: > 1000 nM | IC50 [13]: > 1000 nM | IC50 [14]: 2 nM | inhibition [15]: Active | IC50 [16]: > 1000 nM | IC50 [17]: 1 nM | IC50 [18]: > 1000 nM | IC50 [19]: > 1000 nM | inhibition [20]: Active | concentration at 0.6 h [21]: 4300 nM | concentration at 0.6 h [22]: 3.6 nM | Kp at 0.6 h [23]: 3.2 | Kp at 0.6 h [24]: 3.2 | Activity (Gerbillinae [25]): inactive
